The source made the active and inactive calls. The calls are words filed in the database; no cut-off is given here.
Experiments:
R2 [1] = experiment: Cytotoxicity against PCFT-null Chinese hamster R2 cells assessed as cell growth inhibition after 96 hrs by CellTiter-Blue assay; assay type: cell-based, Cricetulus griseus; details: R2, 96 h
R2 [2] = experiment: Cytotoxicity against Chinese hamster R2 cells transfected with empty PCDNA3 assessed as cell growth inhibition after 96 hrs by CellTiter-Blue assay; assay type: cell-based, Cricetulus griseus
KB [3] = experiment: Antiproliferative activity against human KB cells expressing FRalpha/PCFT/RFC assessed as cell growth inhibition after 96 hrs by CellTiter-Blue assay; assay type: functional, cell-based
KB [4] = experiment: Antiproliferative activity against human KB cells expressing FRalpha/PCFT/RFC assessed as cell growth inhibition after 96 hrs by CellTiter-Blue assay in presence of 200 nM folic acid; assay type: functional, cell-based
[5] = target: T1, Trifunctional purine biosynthetic protein adenosine-3 (Homo sapiens) (UniProt P22102); experiment: Inhibition of GARFTase in human KB cells expressing FRalpha/PCFT/RFC assessed as cell growth inhibition after 96 hrs by CellTiter-Blue assay in presence of adenosine; assay type: cell-based
T1 sequence (whole entry): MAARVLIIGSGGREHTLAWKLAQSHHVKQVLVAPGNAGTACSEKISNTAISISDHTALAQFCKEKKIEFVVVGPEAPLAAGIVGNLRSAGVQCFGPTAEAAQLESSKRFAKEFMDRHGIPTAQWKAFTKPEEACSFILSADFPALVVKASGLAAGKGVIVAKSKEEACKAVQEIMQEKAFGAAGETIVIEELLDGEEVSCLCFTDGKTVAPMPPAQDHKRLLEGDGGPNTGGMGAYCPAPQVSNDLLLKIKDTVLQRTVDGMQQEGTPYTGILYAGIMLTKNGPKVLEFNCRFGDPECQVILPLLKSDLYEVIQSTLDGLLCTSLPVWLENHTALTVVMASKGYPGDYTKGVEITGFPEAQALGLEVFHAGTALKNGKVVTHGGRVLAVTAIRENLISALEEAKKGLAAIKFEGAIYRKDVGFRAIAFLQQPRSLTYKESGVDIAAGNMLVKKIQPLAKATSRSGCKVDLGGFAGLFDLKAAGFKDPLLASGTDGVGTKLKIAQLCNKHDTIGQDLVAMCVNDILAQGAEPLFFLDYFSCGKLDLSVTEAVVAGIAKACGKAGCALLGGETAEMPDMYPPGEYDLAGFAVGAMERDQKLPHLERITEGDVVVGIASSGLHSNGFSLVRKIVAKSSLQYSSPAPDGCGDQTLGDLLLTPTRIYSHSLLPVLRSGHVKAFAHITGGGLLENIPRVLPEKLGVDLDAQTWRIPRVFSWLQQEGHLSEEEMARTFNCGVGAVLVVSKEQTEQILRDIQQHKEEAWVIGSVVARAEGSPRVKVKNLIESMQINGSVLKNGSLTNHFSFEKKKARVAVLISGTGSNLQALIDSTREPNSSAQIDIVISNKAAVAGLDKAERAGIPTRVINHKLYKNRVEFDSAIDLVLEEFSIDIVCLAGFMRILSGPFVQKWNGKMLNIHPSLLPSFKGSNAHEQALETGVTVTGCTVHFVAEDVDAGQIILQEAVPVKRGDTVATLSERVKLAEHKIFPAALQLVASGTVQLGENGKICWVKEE

[6] = target: T1, Trifunctional purine biosynthetic protein adenosine-3 (Homo sapiens); experiment: Inhibition of GARFTase in human KB cells expressing FRalpha/PCFT/RFC assessed as cell growth inhibition after 96 hrs by CellTiter-Blue assay in presence of AICA; assay type: cell-based
[7] = target: T2, Trifunctional purine biosynthetic protein adenosine-3 (Homo sapiens, UniProt P22102); experiment: Inhibition of GARFTase in human KB cells expressing FRalpha/PCFT/RFC assessed as incorporation of [14C(U)]-glycine into [14C]-formyl GAR preincubated for 1 hr followed by azaserine, L-glutamine, 14C(U)]-glycine addition measured after 16 hrs; assay type: cell-based
T2 sequence (P22102 whole entry): T1 sequence (whole entry)
In short: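 In situ assay in KB cells. Cells were exposed to a range of drug concentrations with [14C]glycine for 16 h under proliferation-assay conditions, with azaserine present. Radiolabelled metabolites were extracted and separated on anion exchange columns, and [14C]formyl GAR quantified. Mean ±SE of three experiments.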

[8] = target: T2, Trifunctional purine biosynthetic protein adenosine-3; experiment: Inhibition of human recombinant His-tagged GARFTase assessed as formation of 5,8-dideazafolate from 10-formyl-5,80-dideazafolic acid measured every 15 secs over 20 mins by spectrophotometric analysis
R2 [9] = experiment: Cellular uptake in PCFT-null Chinese hamster R2 cells at 0.5 uM at 37 degC at pH 5.5 measured over 2 mins; assay type: ADME, cell-based, Cricetulus griseus; details: r2, pH 5.5, 2 min
In short: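 R2/PCFT4 or PCFT-null R2 CHO cells were grown in suspension from spinner flasks. Uptake of 0.5 μM [3H]drug measured over 2 min at 37 °C in MES-buffered saline pH 5.5, with or without 10 μM unlabeled competitor. Uptake was quenched with ice-cold DPBS and cells solubilised in NaOH. Results are pmol/mg protein, mean ±SEM of three experiments.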

[10] = target: T3, Proton-coupled folate transporter (Homo sapiens) (UniProt Q96NT5); experiment: (§1) Binding affinity to human PCFT expressed in Chinese hamster R2/PCFT4 cells assessed as intracellular drug transport rate at 37 degC at pH 5.5 measured over 2 mins by Lineweaver-Burk plot analysis; assay type: cell-based
T3 sequence (whole entry): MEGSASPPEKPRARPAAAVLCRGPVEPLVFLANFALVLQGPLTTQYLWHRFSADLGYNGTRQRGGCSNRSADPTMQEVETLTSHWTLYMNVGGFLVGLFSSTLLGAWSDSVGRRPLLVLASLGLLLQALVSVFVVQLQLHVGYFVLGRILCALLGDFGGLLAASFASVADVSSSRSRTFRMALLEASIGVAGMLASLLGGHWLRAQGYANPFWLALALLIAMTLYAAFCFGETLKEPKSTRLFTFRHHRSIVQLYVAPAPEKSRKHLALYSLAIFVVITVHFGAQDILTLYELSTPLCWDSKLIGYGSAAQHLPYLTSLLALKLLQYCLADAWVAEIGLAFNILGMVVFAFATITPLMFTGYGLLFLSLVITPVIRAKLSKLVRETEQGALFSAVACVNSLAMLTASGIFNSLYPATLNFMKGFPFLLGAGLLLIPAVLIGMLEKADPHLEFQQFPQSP
In short: (§2)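 R2/PCFT4 CHO cells were grown as monolayers, transferred to spinner flasks, and used as suspensions (5–10 × 10⁷ cells). Uptake was quenched with ice-cold DPBS and cells were NaOH-solubilized. Results are pmol/mg protein; Kt and Vmax come from Lineweaver–Burke plots.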

[11] = target: T3, Proton-coupled folate transporter (Homo sapiens); experiment: (§3) Binding affinity to human PCFT expressed in Chinese hamster R2/PCFT4 cells assessed as intracellular drug transport rate at 37 degC at pH 6.8 measured over 2 mins by Lineweaver-Burk plot analysis; assay type: cell-based; in short: as §2
[12] = target: T3, Proton-coupled folate transporter (Homo sapiens); experiment: Binding affinity to human PCFT expressed in Chinese hamster R2/PCFT4 cells assessed as cell growth inhibition after 96 hrs by CellTiter-Blue assay in presence of 200 nM folic acid; assay type: cell-based
In short: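 Human-PCFT-transfected R2 CHO cells, precultured with G418, were plated at ~2500–5000 cells/well across a range of drug concentrations. Medium was folate-free RPMI 1640 (pH 7.2) with 25 nM LCV and 10% dialyzed FBS. Parallel wells received 200 nM folic acid. Incubated up to 96 h, then read with CellTiter Blue fluorescence (ex 560/em 590 nm).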

[13] = target: Folate receptor alpha (Homo sapiens) (UniProt P15328); experiment: Displacement of [3H]-folic acid from human FRalpha expressed in Chinese hamster RT16 cells after 15 mins relative to folic acid; assay type: cell-based
Folate receptor alpha (Homo sapiens), sequence (P15328 25-234 limits assumed): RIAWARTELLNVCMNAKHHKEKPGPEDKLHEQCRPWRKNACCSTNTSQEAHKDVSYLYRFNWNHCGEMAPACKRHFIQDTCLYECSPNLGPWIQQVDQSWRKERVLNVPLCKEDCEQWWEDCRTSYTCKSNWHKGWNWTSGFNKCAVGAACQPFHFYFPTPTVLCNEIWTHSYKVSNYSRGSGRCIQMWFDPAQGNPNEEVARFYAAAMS
In short: (§4)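 Competitive binding to surface folate receptor on RT16 (FRα) or D4 (FRβ) CHO cells. Cells were acid-washed (pH 3.5) to strip bound folate, then incubated in HEPES-buffered saline pH 7.4 with 50 nM [3H]folic acid plus unlabeled ligand (0–1000 nM) for 15 min at 0 °C. Bound label was normalised to protein. Affinity is the inverse molar ratio for 50% displacement, with folic acid set to 1. Mean of 4–10 experiments ±SE.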

[14] = target: Folate receptor beta (Homo sapiens) (UniProt P14207); experiment: Displacement of [3H]-folic acid from human FRbeta expressed in Chinese hamster D4 cells after 15 mins relative to folic acid; assay type: cell-based; in short: as §4
Folate receptor beta (Homo sapiens), sequence (P14207 17-230 limits assumed): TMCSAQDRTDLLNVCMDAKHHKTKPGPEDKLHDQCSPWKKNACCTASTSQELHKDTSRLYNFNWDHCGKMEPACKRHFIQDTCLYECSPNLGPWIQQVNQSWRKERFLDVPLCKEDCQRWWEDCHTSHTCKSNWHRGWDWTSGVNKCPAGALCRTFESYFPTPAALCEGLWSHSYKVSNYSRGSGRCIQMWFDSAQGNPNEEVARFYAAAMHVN

[15] = target: T1, Trifunctional purine biosynthetic protein adenosine-3 (Homo sapiens); experiment: Inhibition of GARFTase in human KB cells expressing FRalpha/PCFT/RFC assessed as cell growth inhibition after 96 hrs by CellTiter-Blue assay in presence of thymidine; assay type: cell-based
SK-OV-3 [16] = experiment: Antitumor activity against human SKOV3 cells expressing RFC/PCFT/FRalpha xenografted in folate-deficient diet fed NCR SCID mouse assessed as delay in tumor growth at 28 mg/kg, iv administered every 4 days on day 3, 7, 11 measured twice per week; assay type: functional, organism-based
In short: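 Female NCR SCID mice, 10 weeks old, given bilateral subcutaneous SKOV3 tumor fragments and randomized at 5 mice/group. Fed ad libitum a folate-deficient diet or a standard folate-replete diet. Dosed intravenously at 0.2 mL/injection on a Q4dx3 schedule (days 3, 7, 11). […] Tumors measured twice weekly; mice weighed daily.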

Mus musculus [17] = experiment: Toxicity in folate-deficient diet fed NCR SCID mouse xenografted with human SKOV3 cells expressing RFC/PCFT/FRalpha assessed as body weight loss at 28 mg/kg, iv administered every 4 days on day 3, 7, 11 relative to control; assay type: organism-based, SK-OV-3; details: in vivo, 96 h
In short: (§5)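 Ten-week-old female NCR SCID mice, fed a folate-deficient or standard folate-replete diet, were implanted subcutaneously and bilaterally with SKOV3 tumour fragments. Randomised at 5 mice/group. Dosed intravenously, 0.2 mL per injection, in 5% ethanol/1% Tween-80/0.5% NaHCO3 in water at pH 6.5, on days 3, 7 and 11. Tumours measured twice weekly and mice weighed daily. T/C taken on day 21; growth delay and log cell kill also reported.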

SK-OV-3 [18] = experiment: Antitumor activity against human SKOV3 cells expressing RFC/PCFT/FRalpha xenografted in folate-replete diet fed NCR SCID mouse assessed as tumor growth inhibition at 28 mg/kg, iv administered every 4 days on day 3, 7, 11 measured on day 21 relative to control; assay type: functional; in short: as §5
Mus musculus [19] = experiment: Toxicity in folate-replete diet fed NCR SCID mouse xenografted with human SKOV3 cells expressing RFC/PCFT/FRalpha assessed as body weight loss at 28 mg/kg, iv administered every 4 days on day 3, 7, 11; assay type: organism-based, SK-OV-3; details: in vivo, 96 h
IGROV-1 = experiment: Antiproliferative activity against human IGROV1 cells after 96 hrs by CellTiter-Blue assay; assay type: functional, cell-based; details: IGROV-1, 96 h
In short: (§6)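 IGROV1 and SKOV3 cells plated at ~2500–5000 cells/well in folate-free RPMI 1640 with 10% dialyzed FBS, antibiotics and 2 nM LCV, over a range of drug concentrations, ±200 nM folic acid in parallel. Incubated up to 96 h. Viability read by Cell Titer Blue fluorescence (ex 560/em 590 nm).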

SK-OV-3 [20] = experiment: Antiproliferative activity against human SKOV3 cells after 96 hrs by CellTiter-Blue assay; assay type: functional, cell-based; details: SK-OV-3, 96 h; in short: as §6
SK-OV-3 [21] = experiment: Antiproliferative activity against human SKOV3 cells after 96 hrs by CellTiter-Blue assay in presence of 200 nM folic acid; assay type: functional, cell-based; details: SK-OV-3, 96 h; in short: as §6
[22] = Binding affinity to human RFC expressed in Chinese hamster PC43-10 cells assessed as cell growth inhibition after 96 hrs by CellTiter-Blue assay
[23] = substrate: Nc1nc2[nH]c(CCCc3cc(C(=O)N[C@@H](CCC(=O)O)C(=O)O)cs3)cc2c(=O)[nH]1; experiment: as §1; assay type: cell-based; in short: as §2
[24] = substrate: Nc1nc2[nH]cc(CCc3ccc(C(=O)N[C@@H](CCC(=O)O)C(=O)O)cc3)c2c(=O)[nH]1; experiment: as §1; assay type: cell-based; in short: as §2
[25] = substrate: Nc1nc2[nH]c(CCCc3cc(C(=O)N[C@@H](CCC(=O)O)C(=O)O)cs3)cc2c(=O)[nH]1; experiment: as §3; assay type: cell-based; in short: as §2
[26] = substrate: Nc1nc2[nH]cc(CCc3ccc(C(=O)N[C@@H](CCC(=O)O)C(=O)O)cc3)c2c(=O)[nH]1; experiment: as §3; assay type: cell-based; in short: as §2

Nc1nc(N)c2c(CCCc3cc(C(=O)N[C@@H](CCC(=O)O)C(=O)O)cs3)coc2n1
IC50 (R2 [1]): > 1000 nM
IC50 (R2 [2]): > 1000 nM
IC50 (KB [3]): 70.3 nM
IC50 (KB [4]): > 1000 nM
inhibition [5]: inactive
inhibition [6]: inactive
IC50 [7]: 101 nM
Ki [8]: 6500 nM

Nc1nc2[nH]cc(CCc3ccc(C(=O)N[C@@H](CCC(=O)O)C(=O)O)cc3)c2c(=O)[nH]1 [PEMETREXED]
Drug uptake (R2 [9]): Not Active
K [10]: 0.044 µM
K [11]: 0.27 µM

Nc1nc2[nH]c(CCCc3csc(C(=O)N[C@@H](CCC(=O)O)C(=O)O)c3)cc2c(=O)[nH]1
IC50 (R2 [1]): 355 nM
IC50 (R2 [2]): > 1000 nM
Activity [12]: Active
IC50 (KB [3]): 0.17 nM
IC50 (KB [4]): 337 nM
Activity [13]: 60%
Activity [14]: 35%
inhibition [5]: inactive
inhibition [15]: Active
inhibition [6]: inactive
IC50 [7]: 2.4 nM
Ki [8]: 13 nM

Nc1nc2[nH]c(CCCc3ccc(C(=O)N[C@@H](CCC(=O)O)C(=O)O)s3)cc2c(=O)[nH]1
Activity (SK-OV-3 [16]): Active
Activity (Mus musculus [17]): 7.9%
T/C (SK-OV-3 [18]): 79%
Activity (Mus musculus [19]): Non-toxic
IC50 (KB [4]): 101 nM
IC50 (IGROV-1): 0.73 nM
IC50 (SK-OV-3 [20]): 2.2 nM
IC50 (SK-OV-3 [21]): 47 nM
Activity [13]: 70%
Activity [14]: 50%
inhibition [5]: inactive
inhibition [6]: inactive
IC50 [22]: 101 nM

Nc1nc(N)c2c(CCCc3csc(C(=O)N[C@@H](CCC(=O)O)C(=O)O)c3)coc2n1
inhibition [5]: inactive
inhibition [6]: inactive
IC50 [7]: 82 nM
Ki [8]: 5500 nM

B1: Proton-coupled folate transporter (Homo sapiens), Q96NT5 (protein)
chain: T3 sequence (whole entry)
Vmax [23]: 24.6 pmol/mg/min
Vmax [24]: 13.4 pmol/mg/min
Vmax [25]: 3 pmol/mg/min
Vmax [26]: 9.2 pmol/mg/min

Source: ChEMBL document CHEMBL3627626, “6-Substituted Pyrrolo[2,3-d]pyrimidine Thienoyl Regioisomers as Targeted Antifolates for Folate Receptor α and the Proton-Coupled Folate Transporter in Human Tumors” (J Med Chem, 2015)
